Measurements as given in ChEMBL document CHEMBL1132206, “Design, synthesis, and in vitro activity of catamphiphilic reverters of multidrug resistance: discovery of a selective, highly efficacious chemosensitizer with potency in the nanomolar range” (J Med Chem, 1999).
Activity calls are given as the source filed them. The rule behind the calls is not given here.

Columns and labels:
Cavia porcellus [1] = species on record: Cavia porcellus; test: Decrease in developed tension of the left atrium of guinea pig expressed as the negative inotropy.; format: functional, Cardiac atrium; set-up: concentration or dose not given beside the values
Outline: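 Isolated guinea pig left atrium, electrically driven at 1 Hz. Read-out is the fall in developed tension at 5 × 10^-5 M, given as percent change from control (n = 5-6).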

Cavia porcellus [2] = species on record: Cavia porcellus; test: Decrease in atrial rate of the right atrium of guinea pig expressed as the negative chronotropy.; set-up: concentration or dose not given beside the values
Cavia porcellus [3] = species on record: Cavia porcellus; test: Potency expressed as EC50 for the negative inotropic activity; 'i' means Inactive; format: functional
K562 [4] = test: The efficacy in reverting MDR was evaluated on human erythroleukemia K-562 cell line; format: functional
Outline: (§1)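 Doxorubicin-resistant and sensitive K 562 cells in exponential growth were used in pH 7.25 HEPES buffer at 37 °C in quartz cuvettes. Pirarubicin uptake was followed as the fall in fluorescence at 590 nm (ex 480 nm). Steady-state nuclear pirarubicin was measured across a range of inhibitor concentrations. α = (CnRi − CnRo)/(CnS − CnRo); αmax is the maximal α, and [i]0.5 is the concentration giving α = 0.5 (mean ± SEM).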

Cavia porcellus [5] = species on record: Cavia porcellus; test: Potency expressed as IC50 for the vasorelaxant activity.; format: functional
Cavia porcellus [6] = species on record: Cavia porcellus; test: Percent inhibition of calcium-induced contraction on K+ depolarized guinea pig aortic strip.; format: functional, Aorta; set-up: concentration or dose not given beside the values
K562 [7] = test: Percentage of the dead cells of K-562 cells was determined for the compound; format: ADME, cell-based; conditions: human
Outline: (§2)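 Doxorubicin-resistant K 562 cells were exposed to compound at 1 µM, and viability was scored by trypan blue exclusion. Dead cells above 20% counted as toxic.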

Cavia porcellus [8] = species on record: Cavia porcellus; test: Potency expressed as EC30 for the negative chronotropic activity.; format: functional
K562 [9] = test: Potency that causes a half maximal increase in nuclear concentration of pirarubicin.; format: functional, Homo sapiens
K562 [10] = test: The efficacy in reverting MDR was evaluated on erythroleukemia K-562 cell line.; format: functional, Homo sapiens; outline: as §1
K562 [11] = test: percentage of the dead cells of K-562 cells was determined for the concentration of 1 uM of the compound.; format: ADME, cell-based; conditions: human, k562, 1 µM; outline: as §2
Cavia porcellus [12] = species on record: Cavia porcellus; test: Potency expressed as EC50 for the negative inotropic activity.; format: functional
Cavia porcellus [13] = species on record: Cavia porcellus; test: Potency expressed as EC30 for the negative chronotropic activity; 'i' means Inactive; format: functional
Cavia porcellus [14] = species on record: Cavia porcellus; test: Potency expressed as IC50 for the vasorelaxant activity; 'i' means inactive.; format: functional
K562 [15] = test: Potency that causes half maximal increase in nuclear concentration of pirarubicin; 'i' means Inactive; format: functional, cell-based; conditions: Homo sapiens; outline: as §1
Cavia porcellus [16] = species on record: Cavia porcellus; test: Decrease in developed tension of the right atrium of guinea pig expressed as the negative chronotropy.; format: functional, Cardiac atrium; set-up: scale not given: the % may be the effect or the level left
Outline: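 Spontaneously beating isolated guinea pig right atrium. Read-out is the fall in atrial rate at 5 × 10^-5 M (10^-5 M for some compounds), given as percent change from control (n = 7-8).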

Cavia porcellus [17] = species on record: Cavia porcellus; test: Potency expressed as IC50 for the vasorelaxant activity; format: functional
Cavia porcellus [18] = species on record: Cavia porcellus; test: Potency expressed as EC30 for the negative chronotropic activity; format: functional

| SMILES | EC50 (Cavia porcellus [3]) | IC50 (Cavia porcellus [5]) | Dead cells (K562 [7]) | Dead cells (K562 [11]) | EC50 (Cavia porcellus [12]) | IC50 (Cavia porcellus [14]) | IC50 (Cavia porcellus [17]) | Activity (Cavia porcellus [1]) | Activity (Cavia porcellus [2]) | Alpha max (K562 [4]) | Activity (Cavia porcellus [6]) | EC30 (Cavia porcellus [8]) | Potency (K562 [9]) | Alpha max (K562 [10]) | EC30 (Cavia porcellus [13]) | Potency (K562 [15]) | Activity (Cavia porcellus [16]) | EC30 (Cavia porcellus [18]) |
| --- | --- | --- | --- | --- | --- | --- | --- | --- | --- | --- | --- | --- | --- | --- | --- | --- | --- | --- |
| C=CCNc1nc(NCC=C)nc(N2CCC(NCCCC(C#N)(c3ccc(OC)c(OC)c3)C(C)C)CC2)n1.Cl (stereo not given) | Not Active | 3450 nM | 0% |  |  |  |  | 39% | 87% | 0.9 | 62% | 1750 nM | 1600 nM |  |  |  |  |  |
| COc1ccc(C(C#N)(CC#CCNCc2cc3ccccc3c3ccccc23)C(C)C)cc1OC.Cl (stereo not given) |  |  |  | 20% | 1290 nM | Inactive |  | 88% | 31% |  | 10% |  | 500 nM | 0.5 | inactive |  |  |  |
| COc1ccc(C(C#N)(CCCNC2c3ccccc3-c3ccccc32)C(C)C)cc1OC.Cl (stereo not given) | Not Active |  | 0% |  |  | Inactive |  | 33% | 74% | 0.8 | 46% | 650 nM | 250 nM |  |  |  |  |  |
| COc1ccc(C(C#N)(CCCN(C)C2c3ccccc3-c3ccccc32)C(C)C)cc1OC.Cl (stereo not given) | Not Active |  | 0% |  |  | Inactive |  | 36% | 26% | 0.8 | 15% |  | 1000 nM |  | inactive |  |  |  |
| Cl.N#CC(CCCNCc1c2ccccc2cc2ccccc12)(c1ccccc1)c1ccccc1 | Not Active |  |  | 20% |  | Inactive |  | 48% | 67% |  | 6% | 660 nM | 500 nM | 0.7 |  |  |  |  |
| COc1ccc(C(C#N)(CCCN(C)Cc2c3ccccc3cc3ccccc23)C(C)C)cc1OC.Cl (stereo not given) |  |  | 3% |  | 650 nM | Inactive |  | 85% |  | 0.5 | 9% |  | 2500 nM |  | inactive |  | 19% |  |
| Cl.N#CC(CCCNC(c1ccccc1)c1ccccc1)(c1ccccc1)c1ccccc1 |  |  |  | 2% | 380 nM | Inactive |  | 94% | 28% |  | 15% |  | 2000 nM | 0.5 | inactive |  |  |  |
| CN(CCCC(C#N)(c1ccccc1)c1ccccc1)Cc1c2ccccc2cc2ccccc12.Cl |  |  |  | 0% | 890 nM | Inactive |  | 70% | 22% |  | 10% |  | 2100 nM | 0.8 | inactive |  |  |  |
| Cl.N#CC(CCCNC12CC3CC(CC(C3)C1)C2)(c1ccccc1)c1ccccc1 |  | 3490 nM | 0% |  | 1030 nM |  |  | 80% | 69% | 0.8 | 55% | 1260 nM | 500 nM |  |  |  |  |  |

The next lines start with results.

| EC50 (Cavia porcellus [3]) | IC50 (Cavia porcellus [5]) | Dead cells (K562 [7]) | Dead cells (K562 [11]) | EC50 (Cavia porcellus [12]) | IC50 (Cavia porcellus [14]) | IC50 (Cavia porcellus [17]) | SMILES | Activity (Cavia porcellus [1]) | Activity (Cavia porcellus [2]) | Alpha max (K562 [4]) | Activity (Cavia porcellus [6]) | EC30 (Cavia porcellus [8]) | Potency (K562 [9]) | Alpha max (K562 [10]) | EC30 (Cavia porcellus [13]) | Potency (K562 [15]) | Activity (Cavia porcellus [16]) | EC30 (Cavia porcellus [18]) |
| --- | --- | --- | --- | --- | --- | --- | --- | --- | --- | --- | --- | --- | --- | --- | --- | --- | --- | --- |
|  | 3800 nM |  |  | 3990 nM |  |  | COc1ccc(C(C#N)(CCCN(C)C23CC4CC(CC(C4)C2)C3)C(C)C)cc1OC.Cl (stereo not given) | 80% | 81% |  | 65% | 910 nM |  |  |  | inactive |  |  |
|  | 4120 nM | 20% |  | 1060 nM |  |  | COc1ccc(C(C#N)(CC#CCNCC(c2ccccc2)c2ccccc2)C(C)C)cc1OC.Cl (stereo not given) | 61% | 67% | 0.7 | 54% | 830 nM | 100 nM |  |  |  |  |  |
| Not Active |  | 0% |  |  |  | 7150 nM | COc1ccc(C(C#N)(CCCNC23CC4CC(CC(C4)C2)C3)C(C)C)cc1OC.Cl (stereo not given) | 45% | 80% | 0.7 | 81% |  | 2000 nM |  |  |  |  | 1700 nM |
|  | 3420 nM | 0% |  | 1160 nM |  |  | COc1ccc(C(C#N)(CC#CCN(C)CC23CC4CC(CC(C4)C2)C3)C(C)C)cc1OC.Cl (stereo not given) | 77% | 92% | 0.8 | 65% | 240 nM | 1300 nM |  |  |  |  |  |
